# From ChEMBL document CHEMBL1142195, “A novel nonnucleoside analogue that inhibits human immunodeficiency virus type 1 isolates resistant to current nonnucleoside reverse transcriptase inhibitors” (Antimicrob Agents Chemother, 2007)
# Active and inactive are the calls of the source. The rule behind the calls is not given here.
# Legend:
# [1] = test system: Human immunodeficiency virus 1; experiment: Antiviral activity against HIV1 isolate with RT 103N, 190A mutation relative to wild type; type: functional
# [2] = test system: Human immunodeficiency virus 1; experiment: Antiviral activity against HIV1 isolate with RT 101R, 103N, 181C, 190A mutation relative to wild type; type: functional
# [3] = test system: Human immunodeficiency virus 1; experiment: Antiviral activity against HIV1 isolate with RT 103N, 238N mutation relative to wild type; type: functional
# Method in brief: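 Mutant RT clones built in pNL4-3.Luc.R−E− reporter, VSV-G-pseudotyped, single-round infection of HeLa-JC53 cells (15,000/well, MOI 0.03) with 1:4 serial compound dilutions in DMEM (phenol red-free), 2% FBS, 0.2% final DMSO; 48 h at 37°C, 5% CO2; luciferase chemiluminescence read-out. Fold change in EC50 relative to wild-type virus; mean of two tests.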
# [4] = test system: Human immunodeficiency virus 1; experiment: Inhibition of non-B HIV1 isolates (clades A, AC, C, D and F); type: functional, organism-based
# [5] = test system: Human immunodeficiency virus 1; experiment: Antiviral activity against HIV1 isolate with RT T369I mutation in Hela-JC-53 cells; type: functional
# [6] = test system: Human immunodeficiency virus 1; experiment: Antiviral activity against HIV1 isolate with RT Y188L mutation; type: functional, organism-based
# Method in brief: (§1)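 VSV-G-pseudotyped pNL4-3.Luc.R−E− molecular clones carrying the RT mutations, single-round infection of HeLa-JC53 cells (15,000/well) at MOI 0.03. Compounds serially diluted 1:4 in DMSO then in phenol red-free DMEM with 2% FBS, final DMSO 0.2%. Incubated 48 h at 37°C, 5% CO2. Luciferase read-out by chemiluminescence gives the EC50. Fold change is relative to wt virus, mean of two tests.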
# [7] = test system: Human immunodeficiency virus 1; experiment: Antiviral activity against HIV1 isolate with RT Y181C mutation in Hela-JC-53 cells; type: functional
# [8] = test system: Human immunodeficiency virus 1; experiment: Inhibition of wild type clade B HIV1 NL4-3; type: functional, organism-based
# Method in brief: (§2)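 Single-round assay in HeLa-JC53 cells (15,000/well) using VSV-G-pseudotyped pNL4-3.Luc.R−E−-derived virus at MOI 0.03. Compounds serially diluted 1:4 in DMSO then medium (2% FBS; final DMSO 0.2%). Incubated 48 h at 37°C in 5% CO2. Luciferase chemiluminescence read-out; EC50 determined.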
# [9] = test system: Human immunodeficiency virus 1; experiment: Antiviral activity against HIV1 isolate with RT K103N-K101Q-P225H mutation; type: functional, organism-based; method in brief: as §1
# Hepatitis B virus = experiment: Inhibition of hepatitis B virus replication; type: functional, organism-based
# [10] = test system: Human immunodeficiency virus 1; experiment: Antiviral activity against HIV1 isolate with RT K103N-P225H mutation; type: functional, organism-based; method in brief: as §1
# [11] = test system: Human immunodeficiency virus 1; experiment: Antiviral activity against HIV1 isolate with RT K103N-V108I-P225H mutation; type: functional, organism-based; method in brief: as §1
# [12] = test system: Human immunodeficiency virus 1; experiment: Antiviral activity against HIV1 isolate with RT F227L mutation in Hela-JC-53 cells; type: functional
# [13] = test system: Human immunodeficiency virus 1; experiment: Antiviral activity against wild type HIV1 NL4-3 in Hela-JC53 cells in the presence of 30% human serum after 48 hrs; type: functional, organism-based; conditions: Human immunodeficiency virus 1, NL4-3, Hela-JC53, 48 h
# Method in brief: (§3)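 HeLa-JC53 cells (1.5 × 10^4) infected with VSV-G-pseudotyped NL4-3.Luci.R−E− reporter virus at MOI 0.03, with 1:4 serial compound dilutions. Heat-inactivated human serum added to final 0–50% on a basal 2% FBS medium. Incubated 48 h at 37°C in 5% CO2. Luciferase read-out; EC50 by nonlinear regression.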
# [14] = test system: Human immunodeficiency virus 1; experiment: Antiviral activity against HIV1 isolate with RT V106I, D123G, Y181C, F227L, T369I mutation in Hela-JC-53 cells; type: functional
# [15] = test system: Human immunodeficiency virus 1; experiment: Antiviral activity against HIV1 isolate with RT V106I, D123G, Y181C, F227L mutation in Hela-JC-53 cells; type: functional
# [16] = test system: Human immunodeficiency virus 1; experiment: Antiviral activity against wild type HIV1 NL4-3 in Hela-JC53 cells in the presence of 5% human serum after 48 hrs; type: functional, organism-based; conditions: Human immunodeficiency virus 1, NL4-3, Hela-JC53, 48 h; method in brief: as §3
# [17] = Cmax in dog at 10 mg/kg, iv; type: ADME, organism-based, Canis lupus familiaris; parameters: dose 10 mg/kg, route intravenous; conditions: in vivo
# [18] = test system: Human immunodeficiency virus 1; experiment: Antiviral activity against HIV1 isolate with RT D123G mutation in Hela-JC-53 cells; type: functional
# [19] = test system: Human immunodeficiency virus 1; experiment: Antiviral activity against HIV1 NL4-3 with Y188L mutation in Hela-JC53 cells in the presence of 5% human serum after 48 hrs; type: functional, organism-based; conditions: Human immunodeficiency virus 1, NL4-3, Hela-JC53, 48 h
# Method in brief: (§4)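 VSV-G-pseudotyped Y188L NL4-3.Luci.R−E− virus (MOI 0.03) infecting HeLa-JC53 cells (1.5 × 10^4) in phenol red-free DMEM with 2% FBS. Serially diluted compound was added, then heat-inactivated human serum at final 0, 5, 10, 20, 30, 40 or 50%. Cultures ran 48 h at 37°C in 5% CO2, read by Bright-Glo luciferase chemiluminescence. EC50 was taken by nonlinear regression.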
# [20] = test system: Human immunodeficiency virus 1; experiment: Antiviral activity against wild type HIV1 NL4-3 in Hela-JC53 cells after 48 hrs; type: functional, organism-based; conditions: Human immunodeficiency virus 1, NL4-3, Hela-JC53, 48 h; method in brief: as §2
# [21] = test system: Human immunodeficiency virus 1; experiment: Antiviral activity against HIV1 isolate with RT Y181C mutation; type: functional, organism-based; method in brief: as §1
# [22] = test system: Human immunodeficiency virus 1; experiment: Antiviral activity against HIV1 isolate with RT V106I mutation; type: functional, organism-based; method in brief: as §1
# [23] = test system: Human immunodeficiency virus 1; experiment: Antiviral activity against wild type HIV1 NL4-3 in Hela-JC53 cells in the presence of 50% human serum after 48 hrs; type: functional, organism-based; conditions: Human immunodeficiency virus 1, NL4-3, Hela-JC53, 48 h; method in brief: as §3
# [24] = Bioavailability in dog at 20 mg/kg, po; type: ADME, organism-based, Canis lupus familiaris; conditions: in vivo
# Method in brief: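 Dogs given 10 mg/kg i.v. or 20 mg/kg p.o., n = 3 per time point. Plasma sampled predose through 24 h. Bioavailability = (oral AUC0-∞/intravenous AUC0-∞) × 100.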
# [25] = test system: Human immunodeficiency virus 1; experiment: Antiviral activity against HIV1 isolate with RT G190S mutation; type: functional, organism-based; method in brief: as §1
# [26] = test system: Human immunodeficiency virus 1; experiment: Antiviral activity against HIV1 NL4-3 with Y188L mutation in Hela-JC53 cells in the presence of 40% human serum after 48 hrs; type: functional, organism-based; conditions: Human immunodeficiency virus 1, NL4-3, Hela-JC53, 48 h; method in brief: as §4
# [27] = test system: Human immunodeficiency virus 1; experiment: Antiviral activity against HIV1 NL4-3 with Y188L mutation in Hela-JC53 cells after 48 hrs; type: functional, organism-based; conditions: Human immunodeficiency virus 1, NL4-3, Hela-JC53, 48 h; method in brief: as §4
# [28] = test system: Human immunodeficiency virus 1; experiment: Antiviral activity against wild type HIV1 NL4-3 in Hela-JC53 cells in the presence of 20% human serum after 48 hrs; type: functional, organism-based; conditions: Human immunodeficiency virus 1, NL4-3, Hela-JC53, 48 h; method in brief: as §3
# [29] = Half life in dog at 20 mg/kg, po; type: ADME, organism-based, Canis lupus familiaris; parameters: dose 20 mg/kg, route oral; conditions: in vivo
# [30] = Plasma concentration in dog at 10 mg/kg, iv after 12 hrs; type: ADME, organism-based, Canis lupus familiaris; parameters: dose 10 mg/kg, route intravenous
# [31] = test system: Human immunodeficiency virus 1; experiment: Antiviral activity against HIV1 NL4-3 with Y188L mutation in Hela-JC53 cells in the presence of 50% human serum after 48 hrs; type: functional, organism-based; conditions: Human immunodeficiency virus 1, NL4-3, Hela-JC53, 48 h; method in brief: as §4
# [32] = test system: Human immunodeficiency virus 1; experiment: Antiviral activity against HIV1 isolate with RT K103N-Y188L mutation; type: functional, organism-based; method in brief: as §1
# [33] = test system: Human immunodeficiency virus 1; experiment: Antiviral activity against HIV1 isolate V106I-Y188L mutant; type: functional, organism-based
# [34] = AUC in dog at 10 mg/kg, iv; type: ADME, organism-based, Canis lupus familiaris; parameters: dose 10 mg/kg, route intravenous; conditions: plasma
# [35] = test system: Human immunodeficiency virus 1; experiment: Antiviral activity against HIV1 isolate with RT G190A mutation; type: functional, organism-based; method in brief: as §1
# [36] = test system: Human immunodeficiency virus 1; experiment: Antiviral activity against HIV1 isolate with RT K103N-L100I mutation; type: functional, organism-based; method in brief: as §1
# [37] = test system: Human immunodeficiency virus 1; experiment: Antiviral activity against HIV1 isolate with RT K103N mutation; type: functional, organism-based; method in brief: as §1
# [38] = AUC in dog at 20 mg/kg, po; type: ADME, organism-based, Canis lupus familiaris; parameters: dose 20 mg/kg, route oral; conditions: plasma
# [39] = Plasma concentration in dog at 20 mg/kg, po after 12 hrs; type: ADME, organism-based, Canis lupus familiaris; parameters: dose 20 mg/kg, route oral
compound,measurement,setting,value
Cc1ccnc2c1NC(=O)c1cccnc1N2C1CC1 [NEVIRAPINE],Fold change,[1],>100
same,Fold change,[2],>100
same,Fold change,[3],>100
NS(=O)(=O)c1ccc(NC(=O)CSc2nnc(Br)n2-c2ccc(C3CC3)c3ccccc23)c(Cl)c1,Activity,[4],Active
same,Fold change,[5],1.3
same,EC50,[6],0.81 nM
same,Fold change,[7],1.9
same,Activity,[8],Active
same,EC50,[9],0.11 nM
same,Activity,Hepatitis B virus,inactive
same,EC50,[10],0.13 nM
same,EC50,[11],0.15 nM
same,Fold change,[12],0.7
same,EC50,[13],8.6 nM
same,Fold change,[14],31.2
same,Fold change,[15],9.1
same,EC50,[16],2.4 nM
same,Cmax,[17],4420 ng/mL
same,Fold change,[18],1
same,EC50,[19],13.7 nM
same,EC50,[20],0.6 nM
same,EC50,[21],0.23 nM
same,EC50,[22],0.09 nM
same,EC50,[23],13 nM
same,bioavailability,[24],47.1%
same,EC50,[25],0.23 nM
same,EC50,[26],54 nM
same,EC50,[27],3.7 nM
same,EC50,[28],7.1 nM
same,half-life,[29],3.36 h
same,concentration at 12 h,[30],283 ng/mL
same,EC50,[31],79.9 nM
same,EC50,[32],1.07 nM
same,EC50,[33],2.27 nM
same,AUC,[34],20900 ng·h/mL
same,EC50,[35],0.19 nM
same,EC50,[36],0.05 nM
same,EC50,[37],0.09 nM
same,AUC,[38],19600 ng·h/mL
same,concentration at 12 h,[39],742 ng/mL
